The source made the active and inactive calls. The calls are words filed in the database; no cut-off is given here.
How the values were obtained:
[1] = target: Bromodomain-containing protein 4 (Homo sapiens, UniProt O60885); assay: Inhibition of BRD4 in human HCT116 cells assessed as induction of autophagy by measuring LC3-I cleavage to LC3-II at 0.5 uM measured after 24 hrs by Western blot analysis; assay type: cell-based
Outline: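 HCT-116 cells were treated for 24 hours with 0.5 μM, 2.0 μM or 10 μM agents. LC3 (LC3-I to LC3-II conversion) and p62 were then detected by western blot.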

[2] = target: Histone deacetylase 3 (Homo sapiens, UniProt O15379); assay: Inhibition of HDAC3 (unknown origin) using biotinylated histone H3 KAc peptide (1 to 21 residues) as substrate by HTRF assay
Sequence of Histone deacetylase 3 (O15379 whole entry, the tested form may be a part): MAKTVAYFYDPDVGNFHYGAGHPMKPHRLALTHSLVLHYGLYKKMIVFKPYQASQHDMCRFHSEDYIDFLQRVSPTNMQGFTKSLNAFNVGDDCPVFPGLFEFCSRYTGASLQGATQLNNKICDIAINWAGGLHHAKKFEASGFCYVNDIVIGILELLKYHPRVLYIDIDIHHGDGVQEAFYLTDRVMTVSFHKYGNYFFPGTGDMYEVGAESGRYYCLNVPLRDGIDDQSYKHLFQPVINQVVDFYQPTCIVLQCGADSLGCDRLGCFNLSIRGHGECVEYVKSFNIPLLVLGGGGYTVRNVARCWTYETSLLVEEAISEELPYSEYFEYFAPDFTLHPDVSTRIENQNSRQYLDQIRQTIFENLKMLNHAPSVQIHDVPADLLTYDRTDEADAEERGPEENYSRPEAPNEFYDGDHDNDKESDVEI

[3] = Toxicity in BALB/cAnNCrl mouse xenografted with human HCT116 cells assessed as effect on lung morphological changes at 15 to 30 mg/kg, po administered on day 1 to day 19 measured on day 19 by hematoxylin and eosin staining based assay; assay type: organism-based; details: in vivo
Outline: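 HCT-116 xenograft mice dosed orally at 15 or 30 mg/kg for 19 days, saline as vehicle control; body weights tracked, and main organs sectioned and H&E-stained at study end.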

[4] = system: Mus musculus; assay: Downregulation of Ki67 expression in tumor tissue of BALB/cAnNCrl mouse xenografted with human HCT116 cells at 15 to 30 mg/kg, po administered on day 1 to day 19 measured on day 19 by Ki67-staining based immunohistochemical analysis; assay type: functional, organism-based
Outline: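 HCT-116 xenograft mice were dosed orally at 15 or 30 mg/kg, or 30 mg/kg for reference agents, for 19 days, with vehicle or saline controls. Tumor sections were stained for Ki-67, c-Myc, Ac-H3, BRD4, LC3-II, LIFR and p-STAT3 by immunohistochemistry, and TUNEL staining was used as the apoptosis marker.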

[5] = species on record: Homo sapiens; assay: Inhibition of BRD4/HDAC in human HCT116 cells assessed as inhibition of IL6-JAK-STAT3 signaling pathway by measuring decrease in OSMR expression at 0.5 uM after 24 hrs by Western blot analysis; assay type: cell-based
Outline: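 HCT-116 cells treated 24 h with 0.5 µM, 5.0 µM or 10 µM test agent depending on compound; OSMR, LIFR and downstream pathway proteins detected by western blot.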

inhibition [1]: Active
IC50 [2]: 0.075 µM
Structure (SMILES): Cc1cc(-c2nc3sc4c(c3c(=O)[nH]2)CCN(C)C4)cc(C)c1OCCCCCC(=O)NO
Activity [3]: Non-Toxic
inhibition [4]: Active
inhibition [5]: Active

— ChEMBL document CHEMBL4342471, “Discovery of Thieno[2,3-d]pyrimidine-Based Hydroxamic Acid Derivatives as Bromodomain-Containing Protein 4/Histone Deacetylase Dual Inhibitors Induce Autophagic Cell Death in Colorectal Carcinoma Cells” (J Med Chem, 2020)
